Experimental data taken from ChEMBL document CHEMBL1687920, “Structure-based discovery of inhibitors of microsomal prostaglandin E2 synthase-1, 5-lipoxygenase and 5-lipoxygenase-activating protein: promising hits for the development of new anti-inflammatory agents” (J Med Chem, 2011).

Tests used:
[1] = molecular target: T1, Polyunsaturated fatty acid 5-lipoxygenase (Homo sapiens, UniProt P09917); test: Inhibition of human recombinant 5-lipoxygenase expressed in Escherichia coli MV1190 by cell free assay
T1 sequence (P09917 whole entry): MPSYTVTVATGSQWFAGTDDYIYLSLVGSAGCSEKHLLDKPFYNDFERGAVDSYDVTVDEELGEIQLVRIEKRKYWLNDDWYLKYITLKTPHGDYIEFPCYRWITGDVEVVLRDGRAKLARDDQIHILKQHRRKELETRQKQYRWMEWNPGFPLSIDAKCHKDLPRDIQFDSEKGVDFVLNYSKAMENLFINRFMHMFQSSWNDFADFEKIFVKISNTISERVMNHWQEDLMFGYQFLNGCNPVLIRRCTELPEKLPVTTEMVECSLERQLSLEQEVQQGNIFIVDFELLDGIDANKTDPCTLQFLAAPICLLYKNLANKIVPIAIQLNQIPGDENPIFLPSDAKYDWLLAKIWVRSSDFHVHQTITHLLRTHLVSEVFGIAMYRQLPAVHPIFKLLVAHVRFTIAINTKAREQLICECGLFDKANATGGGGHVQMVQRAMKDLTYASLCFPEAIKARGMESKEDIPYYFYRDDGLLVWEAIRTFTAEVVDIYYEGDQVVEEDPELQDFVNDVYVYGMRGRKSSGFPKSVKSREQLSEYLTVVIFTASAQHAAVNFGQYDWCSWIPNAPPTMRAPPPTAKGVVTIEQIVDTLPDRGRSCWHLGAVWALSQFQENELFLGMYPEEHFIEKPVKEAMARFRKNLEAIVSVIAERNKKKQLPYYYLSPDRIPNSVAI
How it was run: (§1)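 Cell-free activity assay with isolated human recombinant 5-LO. Compounds screened at 30 μM in DMSO, with 0.3% v/v DMSO as vehicle and BWA4C as positive control. IC50 taken from concentration-response curves. Means ± SE, n = 4-5.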

[2] = molecular target: T2, Polyunsaturated fatty acid 5-lipoxygenase (Homo sapiens) (UniProt P09917); test: Inhibition of human recombinant 5-lipoxygenase expressed in Escherichia coli MV1190 assessed as residual activity at 30 uM by cell free assay; how it was run: as §1
T2 sequence (whole entry): T1 sequence (P09917 whole entry)

[3] = molecular target: T1, Polyunsaturated fatty acid 5-lipoxygenase; test: Inhibition of 5-lipoxygenase in human neutrophils
How it was run: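 Human neutrophils stimulated with ionophore A23187 to probe FLAP-dependent 5-LO product formation. Compounds in DMSO (vehicle 0.3% v/v) screened at 30 μM and tested in concentration-response. A FLAP inhibitor served as control. n = 4-5 for the curves.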

[4] = molecular target: T2, Polyunsaturated fatty acid 5-lipoxygenase (Homo sapiens); test: Inhibition of 5-lipoxygenase in human neutrophils assessed as residual activity at 10 uM; values are per cent of control
[5] = molecular target: Prostaglandin E synthase / mPGES-1 (Homo sapiens) (UniProt O14684); test: Inhibition of Prostaglandin E2 synthase-1 in IL1-beta stimulated microsomal fraction of human A549 cell assessed as residual activity at 30 uM; details: Microsome
Chain of Prostaglandin E synthase / mPGES-1 (Homo sapiens) (O14684 whole entry, looked up): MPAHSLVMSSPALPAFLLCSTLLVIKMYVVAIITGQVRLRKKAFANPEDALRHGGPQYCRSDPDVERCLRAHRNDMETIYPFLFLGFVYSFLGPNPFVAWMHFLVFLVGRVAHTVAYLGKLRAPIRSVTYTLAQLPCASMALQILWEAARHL

[6] = molecular target: T2, Polyunsaturated fatty acid 5-lipoxygenase (Homo sapiens); test: Inhibition of human recombinant 5-lipoxygenase expressed in Escherichia coli MV1190 assessed as residual activity at 10 uM by cell free assay; values are per cent of control
[7] = molecular target: T2, Polyunsaturated fatty acid 5-lipoxygenase (Homo sapiens); test: Inhibition of 5-lipoxygenase in human neutrophils assessed as residual activity at 30 uM; values are per cent of control

SMILES | IC50 [1] [µM] | remaining activity [2] [%] | IC50 [3] [µM] | residual activity [4] [%] | remaining activity [5] [%] | residual activity [6] [%] | residual activity [7] [%]
O=Cc1ccc(-c2c(Cc3ccccc3)nnn2CSc2ccccc2)cc1 | > 30 | 57.3 | 6 | 17.3 | 72.1 |  | 
O=C(O)c1ccc(S(=O)(=O)n2cc(-c3ccc(-c4ccccc4COc4cccc5ccccc45)cc3)nn2)cc1 | 0.8 |  | 0.6 | 3.5 | 59.8 | 13.6 | 
CN(C)c1cccc2c(S(=O)(=O)Nc3ccc(-c4ccc(-c5cn(CCCc6ccccc6)nn5)cc4)cc3)cccc12 | 4.1 | 5.1 | 2.8 | 21.2 | 85 |  | 
Cc1ccccc1CCn1cc(-c2ccc(-c3ccccc3COc3cccc4ccccc34)cc2)nn1 | > 30 | 78.4 | > 30 |  | 90 |  | 84.5
Cc1ccccc1CCn1cc(-c2ccc(-c3ccccc3COc3cc(C(F)(F)F)ccc3Cl)cc2)nn1 | > 30 | 82.5 | > 30 |  | 87.9 |  | 92.1
O=C(OCc1cn(CSc2ccccc2)nn1)c1ccccc1 | > 30 | 80.8 | 9.3 |  | 76.1 |  | 14.6
c1ccc(CCCn2cc(-c3ccc(-c4ccc(Oc5ccccc5)cc4)cc3)nn2)cc1 | > 30 | 59.2 | > 30 |  | 88.7 |  | 70.1
c1ccc(CCCn2cc(-c3ccc(-c4cc5ccccc5c5ccccc45)cc3)nn2)cc1 | > 30 | 82.9 | > 30 |  | 78.2 |  | 85.7
FC(F)(F)c1ccc(Cl)c(OCc2ccccc2-c2ccc(-c3cn(CCCc4ccccc4)nn3)cc2)c1 | 8.8 | 10.1 | > 30 |  | 91.9 |  | 52.7
c1ccc(CCCn2cc(-c3ccc(-c4ccccc4COc4cccc5ccccc45)cc3)nn2)cc1 | > 30 | 77.4 | > 30 |  | 96.8 |  | 79.9

The remaining lines, values ahead:

IC50 [1] [µM] | remaining activity [2] [%] | IC50 [3] [µM] | residual activity [4] [%] | remaining activity [5] [%] | residual activity [6] [%] | residual activity [7] [%] | SMILES
27 | 48.8 | 0.4 | 1.1 | 60.1 |  |  | Oc1cccc(-c2ccc(-c3cn(CSc4ccccc4)nn3)cc2)c1
> 30 | 58.4 | > 30 |  | 73.6 |  | 70.2 | Oc1ccc(-c2ccc(-c3cn(CCCc4ccccc4)nn3)cc2)cc1
> 30 | 60.7 | 1.7 | 22 | 98.2 |  |  | Cc1ccccc1CCn1cc(-c2ccc(-c3ccc(N)cc3)cc2)nn1
> 30 | 62.3 | 0.9 | 34.8 | 89 |  |  | Oc1ccc(-c2ccc(-c3cn(CSc4ccccc4)nn3)cc2)cc1
6.7 | 20 | 9.2 |  | 12 |  | 20.1 | O=C(O)c1ccc(Cn2cc(-c3ccc(-c4ccccc4)cc3)nn2)c([N+](=O)[O-])c1
